# Measured values as given in article PMC3048907 (Journal of medicinal chemistry, 2011).
# Legend:
# KB-VIN cells = assay: Verapamil reversal experiments; format: cell-based, human; conditions: for effect of verapamil co-treatment on cytotoxic activity (MDR-selectivity): co-treatment with verapamil 1 μg/mL
# [1] = tested on: A549 cells (microtubules and spindles); assay: Immunofluorescence staining of tubulin; format: cell-based, human; conditions: for microtubules (α-tubulin immunofluorescence) / mitotic spindles (α-tubulin immunofluorescence): A549, 24 h, 0.1 nM 21, 100 nM colchicine, 1.5 nM pacritaxel, 500 nM doxorubicin; for concentration at which antimicrotubule activity was seen: within 24 hr
# tubulin = assay: Tubulin assembly assay; format: biochemical; conditions: 10 μM tubulin, 20 min at 30 °C, highest concentration evaluated 40 μM
# [2] = tested on: KB-VIN (MDR line overexpressing P-glycoprotein); assay: Antiproliferative activity assay; format: cell-based, human; conditions: SRB assay, three days in culture; NA = not active, 20 μg/mL did not reach 50% inhibition
# human tumor cell lines = assay: Antiproliferative activity across the human tumor cell line panel; format: cell-based
# In short: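 Cells kept in RPMI-1640 with 25 mM HEPES, 0.25% bicarbonate, 10% FBS and 100 μg/mL kanamycin; trypsinized, seeded at 1500–7500 cells/well. Test compound added from DMSO stock diluted in medium (DMSO ≤0.5% v/v). After 3 days, cells fixed in cold 50% TCA, stained with 0.4% sulforhodamine B, A562 read. GI50 = 50% growth reduction vs untreated; mean of ≥3 determinations.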
# KB-VIN versus KB = conditions: P-gp overexpressing MDR tumor cell line vs non-MDR; cited from earlier work
smiles,measurement,setting,value
"CCC1=C(O)c2c(oc(-c3csc4ccc(Br)cc34)cc2=O)C(CC)(CC)C1=O [Compound 24, 2-(5′-Bromobenzo[b]thiophen-3′-yl)-6,8,8-triethyldesmosdumotin B]",effect of verapamil co-treatment on cytotoxic activity (MDR-selectivity),KB-VIN cells,partially reversed
CC(=O)O[C@H]1C(=O)[C@@]2(C)[C@H]([C@H](OC(=O)c3ccccc3)[C@]3(O)C[C@H](OC(=O)[C@H](O)[C@@H](NC(=O)c4ccccc4)c4ccccc4)C(C)=C1C3(C)C)[C@]1(OC(C)=O)CO[C@@H]1C[C@@H]2O [pacritaxel],microtubules (α-tubulin immunofluorescence),[1],detectable
same,mitotic spindles (α-tubulin immunofluorescence),[1],clearly seen
"CCC1=C(O)c2c(oc(-c3ccc4ccccc4c3)cc2=O)C(CC)(CC)C1=O [Compound 11, 2-(Naphthalen-2′-yl)-6,8,8-triethyldesmosdumotin B]",Inhibition of tubulin assembly IC50 ± SD,tubulin,Not obtainable ^c
"CCC1=C(O)c2c(oc(-c3cccc4ccsc34)cc2=O)C(CC)(CC)C1=O [Compound 27, 2-(Benzo[b]thiophen-7′-yl)-6,8,8-triethyldesmosdumotin B]",effect of verapamil co-treatment on cytotoxic activity (MDR-selectivity),KB-VIN cells,partially reversed
"CC1=C(O)C(C)(C)c2oc(-c3ccccc3)cc(=O)c2C1=O [Compound 1, desmosdumotin B]",GI50 KB-VIN,[2],active
same,activity against all non-MDR tumor cells,human tumor cell lines,non-active
same,"selectivity index [collateral sensitivity (CS), activity ratio of MDR line versus non-MDR line]",KB-VIN versus KB,greater than 20
"CCC1=C(O)c2c(oc(-c3csc4ccccc34)cc2=O)C(CC)(CC)C1=O [Compound 21, 2-(Benzo[b]thiophen-3′-yl)-6,8,8-triethyldesmosdumotin B]",microtubules (α-tubulin immunofluorescence),[1],undetectable
same,mitotic spindles (α-tubulin immunofluorescence),[1],undetectable
same,fold lower concentration than colchicine for antimicrotubule activity,"[1]; A549 cells, 24 hr",1000 fold
same,concentration at which antimicrotubule activity was seen,[1]; A549 cells,0.1 nM
COc1ccc(CCN(C)CCCC(C#N)(c2ccc(OC)c(OC)c2)C(C)C)cc1OC (stereo not shown) [verapamil],effect of verapamil alone on replication of KB-VIN cells,KB-VIN cells; verapamil 1 μg/mL,no effect
COc1cc2c(c(OC)c1OC)-c1ccc(OC)c(=O)cc1[C@@H](NC(C)=O)CC2 [colchicine],microtubules (α-tubulin immunofluorescence),[1],undetectable
same,mitotic spindles (α-tubulin immunofluorescence),[1],undetectable
same,concentration at which antimicrotubule activity was seen,[1]; A549 cells,100 nM
COc1cccc2c1C(=O)c1c(O)c3c(c(O)c1C2=O)C[C@@](O)(C(=O)CO)C[C@@H]3O[C@H]1C[C@H](N)[C@H](O)[C@H](C)O1 [doxorubicine],microtubules (α-tubulin immunofluorescence),[1],detectable
same,mitotic spindles (α-tubulin immunofluorescence),[1],undetectable
CCC1=C(O)c2c(oc(-c3ccccc3)cc2=O)C(CC)(CC)C1=O [Compound 2],GI50 KB-VIN,[2],active
same,Inhibition of tubulin assembly IC50 ± SD,tubulin,inactive
same,IC50,tubulin; read-out: Inhibition of tubulin assembly IC50 ± SD,> 40 µM
same,activity against all non-MDR tumor cells,human tumor cell lines,non-active
